These results are taken from ChEMBL document CHEMBL4038304, “Chiral Indolylarylsulfone Non-Nucleoside Reverse Transcriptase Inhibitors as New Potent and Broad Spectrum Anti-HIV-1 Agents” (J Med Chem, 2017).

The target in series [1] is Human immunodeficiency virus type 1 reverse transcriptase (Human immunodeficiency virus 1, UniProt Q72547, K103N). The series is described as follows: Inhibition of HIV1 reverse transcriptase p66 K103N mutant associated RNA dependent DNA polymerase activity expressed in Escherichia coli assessed as reduction in [3H]dTTP incorporation using poly(rA)/oligo(dT) as template/primer by scintillation counting analysis.

Series [2] concerns Human immunodeficiency virus 1. The series is described as follows: Antiviral activity against HIV1 harboring reverse transcriptase Y181C mutant infected in human […] cells assessed as protection against virus-induced cytopathic effect measured on day 5 post infection by MTT assay. It is filed as functional, cell-based. The settings on record: Human immunodeficiency virus 1, 120 h. Background: Protection from cytopathic effect is a common read-out in antiviral testing.

Series [3] has as its system Human immunodeficiency virus 1. The experiment in a line: Antiviral activity against HIV1 harboring reverse transcriptase K103N mutant infected in human […] cells assessed as protection against virus-induced cytopathic effect measured on day 5 post infection by MTT assay. In kind it is functional, cell-based. The settings on record: Human immunodeficiency virus 1, 120 h.

For series [4], the system named is Human immunodeficiency virus 1. The experiment in a line: Antiviral activity against HIV1 NL4-3 infected in human […] cells assessed as protection against virus-induced cytopathic effect measured on day 5 post infection by MTT assay. In kind it is functional, cell-based. To be noted: Human immunodeficiency virus 1, NL4-3, 120 h. The procedure, abridged: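 Values are means of two to three independent experiments, each run in triplicate. The lowest detectable concentration is reported where activity fell below the assay limit.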

The target of series [5] is Human immunodeficiency virus type 1 reverse transcriptase (Human immunodeficiency virus 1, UniProt Q72547). The series is described as follows: Inhibition of HIV1 NL4-3 reverse transcriptase His-tagged p66/p51 associated RNA dependent DNA polymerase activity expressed in Escherichia coli assessed as reduction in [3H]dTTP incorporation using poly(rA)/oligo(dT) as template/primer by scintillation counting analysis.

A short description of series [6]: Inhibition of HIV1 reverse transcriptase p66 K103N/[…] double mutant associated RNA dependent DNA polymerase activity expressed in Escherichia coli assessed as reduction in [3H]dTTP incorporation using poly(rA)/oligo(dT) as template/primer by scintillation counting analysis. The arrangement: species or system Human immunodeficiency virus 1.
In series [7] the test system is Human immunodeficiency virus 1. The series is described as follows: Antiviral activity against HIV1 harboring reverse transcriptase Y188L mutant infected in human […] cells assessed as protection against virus-induced cytopathic effect measured on day 5 post infection by MTT assay. In kind it is functional, cell-based. To be noted: Human immunodeficiency virus 1, 120 h.

In series [8] the target is Human immunodeficiency virus type 1 reverse transcriptase (Human immunodeficiency virus 1, UniProt Q72547, Y181I). The experiment in a line: Inhibition of HIV1 reverse transcriptase p66 Y181I mutant associated RNA dependent DNA polymerase activity expressed in Escherichia coli assessed as reduction in [3H]dTTP incorporation using poly(rA)/oligo(dT) as template/primer by scintillation counting analysis.

Series [9] addresses Human immunodeficiency virus type 1 reverse transcriptase (Human immunodeficiency virus 1, UniProt Q72547, Y181C). The experiment in a line: Inhibition of HIV1 reverse transcriptase p66 Y181C mutant associated RNA dependent DNA polymerase activity expressed in Escherichia coli assessed as reduction in [3H]dTTP incorporation using poly(rA)/oligo(dT) as template/primer by scintillation counting analysis.

For series [10], the system named is Human immunodeficiency virus 1. The experiment in a line: Antiviral activity against HIV1 harboring reverse transcriptase K103N /[…] double mutant infected in human […] cells assessed as protection against virus-induced cytopathic effect measured on day 5 post infection by MTT assay. The settings on record: Human immunodeficiency virus 1, 120 h. In kind it is functional, cell-based.

For series [11], the system named is BV-2. The experiment in a line: Effect on CD163 mRNA levels in C57BL/6 mouse BV2 cells at 1000 nM after 24 hrs by RT-PCR assay. In kind it is functional, cell-based.
Series [12] relates to BV-2. The experiment in a line: Cytotoxicity against C57BL/6 mouse BV2 cells assessed as effect on cell proliferation rate at 10 to 10000 nM up to 48 hrs by MTT assay. The settings on record: bv-2, 48 h, 10 µM. It is filed as cell-based. An outline of the steps: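 BV2 microglial cells cultured with compound at 10, 102, 103 and 104 nM, then proliferation rate measured.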

Series [13] can be described thus: Cytotoxicity against human MT4 cells assessed as cell viability by MTT assay. In kind it is cell-based. An outline of the steps: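 Uninfected MT-4 cells scored for viability by MTT. […] Values are means of two to three independent experiments, each run in triplicate.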
(In general: Formazan colour is commonly taken as a measure of viable cells.)

Series [14] concerns BV-2. The experiment in a line: Effect on fizz mRNA levels in C57BL/6 mouse BV2 cells at 1000 nM after 24 hrs by RT-PCR assay. In kind it is functional, cell-based.
Series [15] has as its system hippocampal neurons (Mus musculus). The experiment in a line: Neuroprotective activity against glutamate-induced excitotoxicity in C57BL/6 mouse hippocampal neurons assessed as increase in cell viability at 1000 nM preincubated for 30 mins followed by reincubation in conditioned culture media for 18 hrs in presence of glutamate by hemacytometric analysis.
The test system of series [16] is BV-2. The experiment in a line: Downregulation of iNOS mRNA levels in C57BL/6 mouse BV2 cells at 1000 nM after 24 hrs by RT-PCR assay. In kind it is functional, cell-based.
In series [17] the test system is BV-2. The series is described as follows: Antineuroinflammatory activity in C57BL/6 mouse BV2 cells assessed as inhibition of LPS-induced nitric oxide production at 1 to 10 uM after 24 hrs by Griess assay. It is filed as functional, cell-based.
Series [18] in a line: Selectivity index, ratio of CC50 for human MT4 cells to EC50 for HIV1 NL4-3 infected in human MT4 cells. In kind it is toxicity, cell-based. To be noted: read-out: Ratio CC50/EC50. The procedure, abridged:
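SI computed as CC50/EC50, using the MTT-based CC50 in uninfected MT-4 cells and the MTT-based EC50 against HIV-1 NL4-3-induced cell death in MT-4 cells. Experiments were run in triplicate, two to three times.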

Series [19] relates to BV-2. The experiment in a line: Downregulation of CD86 mRNA levels in C57BL/6 mouse BV2 cells at 1000 nM after 24 hrs by RT-PCR assay. It is filed as functional, cell-based.
For series [20], the system named is Human immunodeficiency virus 1. The series is described as follows: Ratio of EC50 for HIV-1 harboring reverse transcriptase K103N mutant infected in human MT4 cells to EC50 for HIV1 NL4-3 infected in human MT4 cells. It is filed as functional. An outline of the steps: (§1)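 Fold change calculated as EC50 against the stated resistant mutant HIV-1 strain divided by EC50 against wild-type NL4-3. Both EC50s come from MTT read-out of virus-induced death in MT-4 cells, mean of two to three independent experiments each in triplicate.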

Series [21] has as its system Human immunodeficiency virus 1. The experiment in a line: Ratio of EC50 for HIV-1 harboring reverse transcriptase Y188L mutant infected in human MT4 cells to EC50 for HIV1 NL4-3 infected in human MT4 cells. In kind it is functional. The procedure, abridged: as §1
For series [22], the system named is Human immunodeficiency virus 1. The experiment in a line: Ratio of EC50 for HIV-1 harboring reverse transcriptase Y181C mutant infected in human MT4 cells to EC50 for HIV1 NL4-3 infected in human MT4 cells. In kind it is functional. The procedure, abridged:
as §1

For series [23], the system named is Human immunodeficiency virus 1. The series is described as follows: Ratio of EC50 for HIV-1 harboring reverse transcriptase K103N/[…] double mutant infected in human MT4 cells to EC50 for HIV1 NL4-3 infected in human MT4 cells. In kind it is functional. The procedure, abridged: as §1

As a reminder, the IC50 is the concentration that inhibits the measured activity by half. Usually EC50 stands for the concentration that produces a half-maximal response. As a reminder, the CC50 is the concentration at which the toxic effect on the cells reaches its halfway point.

Calls of active or inactive are those of the source. The calls are words filed in the database; no cut-off is given here. Where only a bound is given, the exact number is not on record here.

As for `Cc1cc(C)cc(S(=O)(=O)c2c(C(=O)N[C@H](C)c3ccccc3F)[nH]c3ccc(Cl)cc23)c1`, the IC50 in series [1] turned out to be 228 nM; in series [5], 87 nM; in series [6], 222 nM; in series [8] it was 456 nM; in [9] it was 456 nM. For the same molecule, the EC50 in series [2] turned out to be 0.7 nM; in series [3], 0.7 nM; in [4], 0.7 nM; in series [7] it was 165 nM; in series [10], 2490 nM.

With `Cc1cc(C)cc(S(=O)(=O)c2c(C(=O)N[C@H](C)C(=O)NCc3ccncc3)[nH]c3ccc(Cl)cc23)c1`, the IC50 in series [1] is more than 50000 nM; in [5] it was 13000 nM; in series [6], more than 200000 nM; in [8] it was 61000 nM; in series [9], 61000 nM. For the same molecule, the EC50 was 181 nM in series [2]; 114 nM in [3]; 0.7 nM in series [4]; more than 23100 nM in [7]; 7120 nM in series [10].

On to `O=C1Nc2ccc(Cl)cc2[C@@](C#CC2CC2)(C(F)(F)F)O1` [EFAVIRENZ], for which the outcome (with BV-2 [11]; in the series with BV-2 [14]; in series [15]) was inactive. Further, the Activity result with BV-2 [12] was “Non-Toxic”. Also, the EC50 in series [2] was 160 nM; in series [3], 130 nM; in [4], 15.9 nM; in [7], 760 nM; in series [10], more than 317 nM. Further, in series [13], the CC50 is more than 15800 nM. For the same molecule, the outcome in the series on BV-2 [16] and in the series with BV-2 [17] was Active.

On to `Cc1cc(C)cc(S(=O)(=O)c2c(C(=O)NC(C)C(=O)NCc3ccncc3)[nH]c3ccc(Cl)cc23)c1` (racemic), for which the outcome with BV-2 [11] and with BV-2 [14] was inactive. For the same molecule, the Activity entry in the series on BV-2 [12] is listed as “Non-Toxic”. In addition, the EC50 in series [2] turned out to be 21 nM; in series [3], 1.9 nM; in series [4], 0.2 nM; in series [7], 819 nM; in series [10] it was 838 nM. Also, the CC50 in series [13] was 19500 nM. For the same molecule, the selectivity ratio in [18] was determined as 102000. In addition, the outcome (in series [15]; in the series on BV-2 [19]; in the series with BV-2 [16]; in the series on BV-2 [17]) was Active. Moreover, the “Ratio EC50” value in [20] came out at 52; in [21], 4095; in [22], 105; in [23], 4190.

On to `Cc1cc(C)cc(S(=O)(=O)c2c(C(=O)N[C@@H](C)C(=O)NCc3ccncc3)[nH]c3ccc(Cl)cc23)c1`, for which the IC50 in series [1] is 417 nM; in series [5] it was 506 nM; in [6], more than 40000 nM; in series [8], 870 nM; in [9], 870 nM. The EC50 in series [2] was 0.7 nM; in [3], 0.7 nM; in series [4] it was 0.7 nM; in series [7], 666 nM; in series [10], 857 nM.
